Test results: publication PMC7499187 (CPT: Pharmacometrics & Systems Pharmacology, 2020)
Several values for one entry are separate records, joined by “and”; a condition that tells them apart may be missing. Identical values can stand only once. Like-named read-outs stand apart in the source and are kept apart here.

How the values were obtained:
[1] = Semimechanistic population PK model; assay type: in vivo, human; details: for Absorption lag time / CLint to form M2 in liver / CLint to form M20 in liver / Central volume / Fraction of Fa absorbed via transit compartment / Fraction of dose entering gut compartment, Fa / MTT / Maximum rate of absorption, ka,max / Peripheral volume / Rate constant for formation of M2 from gut / Rate constant for formation of M20 from gut / Zero-order absorption duration / Diarrhea effect on Fa / Km / CLint of M2 in liver / CLint of M20 in liver: final population model; for Km: Km for saturable absorption
[2] = assay type: in vivo, human; details: geometric mean (%CV)
Summary of the method: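 Semimechanistic nonlinear mixed-effect population PK model with gut and hepatic CYP3A metabolism and a well-stirred liver model. Individual post hoc parameters simulated single oral doses (200 mg; cycle 1 day 1 starting 150 or 200 mg). Parent AUC0−∞ = Dose×F/CL. […] Cmax was taken from predicted profiles. Results are geometric mean (%CV).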

[3] = Noncompartmental analysis of absolute bioavailability study JPBS; assay type: in vivo, human
[4] = Simulated Day 1 and steady-state exposures in MONARCH 2; assay type: in vivo, human; details: MONARCH 2 and MONARCH 3, simulated exposures
Summary of the method: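 Breast cancer patients on endocrine therapy were grouped as East Asian (Japanese, Korean, Taiwanese) or non-East Asian. Each patient's post hoc parameters came from a mechanistic NONMEM model, with dosage averaged over the study. Simulations covered cycle 1 day 1 after the starting dose (150 or 200 mg) and steady state after 56 days of 12-hourly dosing. Read-outs were geometric mean (%CV) Cmax, Cmin and dosing-interval AUC for parent, M2, M20 and total actives.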

[5] = cited from earlier work
[6] = cited from earlier work; remark: listed apart in the source
[7] = Healthy subjects, 200 mg single oral dose, N = 65
[8] = JPBL (patients), 150 mg single oral dose, N = 326
[9] = JPBL (patients), 200 mg single oral dose, N = 142
[10] = JPBN (patients), 200 mg single oral dose, N = 132
[11] = Patients, 200 mg single oral dose, N = 421
[12] = NCA (200 mg), JPBS healthy subjects N = 8, geometric mean (%CV)
[13] = coadministration with clarithromycin (CYP3A inhibitor)
[14] = coadministration with rifampicin (CYP3A inducer)

## CCN1CCN(Cc2ccc(Nc3ncc(F)c(-c4cc(F)c5nc(C)n(C(C)C)c5c4)n3)nc2)CC1 [Abemaciclib]
[1]; adults
  effect of body weight on abemaciclib exposure: no clinically significant effect
[1]; crossover food effect study
  difference in absorption parameters between the fasted state, a standard meal, and a high-fat meal: no significant difference
[1]; Bootstrap median (95% CI)
  Absorption lag time: 1.76 (1.69–1.80) h
  CLint to form M2 in liver: 235 (199–284) L/h
  CLint to form M20 in liver: 700 (627–775) L/h
  Central volume: 604 (563–635) L
  Fraction of Fa absorbed via transit compartment: 0.479 (0.453–0.507)
  Fraction of dose entering gut compartment, Fa: 0.882 (0.874–0.890)
  MTT: 1.52 (1.43–1.62) h
  Maximum rate of absorption, ka,max: 97.6 (85.0–111) µmol/h
  Peripheral volume: 152 (132–184) L
  Rate constant for formation of M2 from gut: 0.401 (0.366–0.432) /h
  Rate constant for formation of M20 from gut: 0.306 (0.276–0.339) /h
  Zero-order absorption duration: 3.04 (2.52–3.84) h
[1]; Bootstrap median (95% CI), logit parameter
  Diarrhea effect on Fa: −0.0079 (−1.29, 2.65 × 10^−7)
[1]; Estimate (%SEE)
  Absorption lag time: 1.74 h and 1.74 (0.538) h
  CLint to form M2 in liver: 280 (0.436) L/h
  CLint to form M20 in liver: 705 (0.421) L/h
  Central volume: 588 (2.81) L
  Fraction of Fa absorbed via transit compartment: 0.458 (0.336)
  Fraction of dose entering gut compartment, Fa: 0.868 (0.0583)
  MTT: 1.44 h and 1.44 (3.68) h
  Maximum rate of absorption, ka,max: 91.1 µmol/h and 91.1 (3.96) µmol/h
  Peripheral volume: 159 (0.421) L
  Rate constant for formation of M2 from gut: 0.361 (0.479) /h
  Rate constant for formation of M20 from gut: 0.284 (0.468) /h
  Zero-order absorption duration: 3.18 h and 3.18 (10.3) h
[1]; Estimate (%SEE), on the logit parameter for Fa
  Diarrhea effect on Fa: −0.417 (7.99)
[1]; human, plasma, oral
  clearance: 380 mL/min
[1]; human, plasma, oral, Bootstrap median (95% CI)
  Km: 51.8 µM
[1]; human, plasma, oral, Estimate (%SEE)
  Km: 52.7 µM
[1]; in the absence of drug, metabolism-susceptible pathway
  intrinsic ka (absorption rate constant): 1.73 h⁻¹
[1]; in vivo
  absorbed amount absorbed via the zero-order route: 54.2%
  dose either not absorbed or lost as other metabolites: 13.2%
  total administered dose absorbed either as abemaciclib, M2, or M20: 86.8%
  typical total CLint of unbound abemaciclib that resulted in formation of M2 and M20: 985 L/h
[1]; saturable absorption from final transit compartment
  amount that results in half maximal absorption rate: 27 mg
[1]; saturable absorption from final transit compartment to liver
  typical ka,max: 46.2 mg/h
[2]; [7]
  Hepatic clearance: 23.8 (30.3) L/h
[2]; [8]
  Hepatic clearance: 25.1 (21) L/h
[2]; [9]
  Hepatic clearance: 26 (25.7) L/h
[2]; [10]
  Hepatic clearance: 24.3 (24.9) L/h
[2]; [11]
  Hepatic clearance: 21.8 (39.8) L/h
[3]; [12]
  Hepatic clearance: 24.0 (27) L/h
[3]; human, plasma, oral, 200 mg
  AUC(0-inf): 3730 ng·h/mL
  Cmax: 114 ng/mL
  bioavailability: 44.8%
[4]
  effect of East Asian ethnicity on abemaciclib PK: no effect
[5]; [13]
  increase of abemaciclib AUC: 237%
  increase of abemaciclib Cmax: 30%
[5]; [14]
  reduction of abemaciclib area under the curve (AUC): 95%
  reduction of abemaciclib maximum plasma concentration (Cmax): 92%
[6]
  parent drug renally excreted: 3%
[6]; in patients
  mean terminal elimination half-life: approximately 24 hours
[6]; phase I cancer patient population
  median time to maximum plasma concentration: approximately 8 hours

## Cc1nc2c(F)cc(-c3nc(Nc4ccc(CN5CCNCC5)cn4)ncc3F)cc2n1C(C)C [M2]
[1]; Bootstrap median (95% CI)
  CLint of M2 in liver: 241 (218–271) L/h
[1]; Estimate (%SEE)
  CLint of M2 in liver: 254 (2.06) L/h
[2]; [7]
  AUC0−∞: 1690 (39.9) ng·h/mL
  Apparent hepatic clearance: 22.9 (28.4) L/h
  Cmax: 28.8 (36.1) ng/mL
  Half-life: 21.2 (25.8) h
[2]; [8]
  AUC0−∞: 1640 (70.2) ng·h/mL
  Apparent hepatic clearance: 18.3 (49.9) L/h
  Cmax: 33.6 (70.4) ng/mL
  Half-life: 17.2 (65.1) h
[2]; [9]
  AUC0−∞: 1820 (72) ng·h/mL
  Apparent hepatic clearance: 20.9 (48.1) L/h
  Cmax: 40.2 (73.9) ng/mL
  Half-life: 16 (73.6) h
[2]; [10]
  AUC0−∞: 1620 (55.0) ng·h/mL
  Apparent hepatic clearance: 23.9 (35.3) L/h
  Cmax: 26.9 (54.7) ng/mL
  Half-life: 21.3 (73.5) h
[2]; [11]
  AUC0−∞: 1790 (71.6) ng·h/mL
  Apparent hepatic clearance: 21.5 (54.3) L/h
  Cmax: 30.3 (75.7) ng/mL
  Half-life: 19.3 (65.4) h
[3]; [12]
  AUC0−∞: 1450 (19) ng·h/mL
  Cmax: 31.7 (22) ng/mL
  Half-life: 72.6 (23) h

## CCN1CCN(Cc2ccc(Nc3ncc(F)c(-c4cc(F)c5nc(CO)n(C(C)C)c5c4)n3)nc2)CC1 [M20]
[1]; Bootstrap median (95% CI)
  CLint of M20 in liver: 454 (417–489) L/h
[1]; Estimate (%SEE)
  CLint of M20 in liver: 431 (2.00) L/h
[2]; [7]
  AUC0−∞: 3450 (34.4) ng·h/mL
  Apparent hepatic clearance: 23.9 (23.7) L/h
  Cmax: 49.1 (32.5) ng/mL
  Half-life: 20.3 (21.3) h
[2]; [8]
  AUC0−∞: 2870 (69.6) ng·h/mL
  Apparent hepatic clearance: 22.5 (44.3) L/h
  Cmax: 59.3 (78.7) ng/mL
  Half-life: 14 (62.5) h
[2]; [9]
  AUC0−∞: 3020 (72.8) ng·h/mL
  Apparent hepatic clearance: 25.8 (43.3) L/h
  Cmax: 66.1 (82.8) ng/mL
  Half-life: 13 (70.1) h
[2]; [10]
  AUC0−∞: 2750 (55.0) ng·h/mL
  Apparent hepatic clearance: 26.2 (33.5) L/h
  Cmax: 39.4 (56.0) ng/mL
  Half-life: 19.4 (72.7) h
[2]; [11]
  AUC0−∞: 3240 (74.7) ng·h/mL
  Apparent hepatic clearance: 23.7 (52.1) L/h
  Cmax: 48.8 (83.0) ng/mL
  Half-life: 17.5 (62.5) h
[3]; [12]
  AUC0−∞: 3260 (26) ng·h/mL
  Cmax: 55.7 (26) ng/mL
  Half-life: 35.3 (16) h
